Measured values: ChEMBL document CHEMBL1158122, “Anti-inflammatory, anti-tumor-promoting, and cytotoxic activities of constituents of marigold (Calendula officinalis) flowers” (J Nat Prod, 2006)

Tests used:
NCI-H322M = assay: Cytotoxicity against human NCI-H322M cells after 48 hrs by SRB assay; assay type: functional
NCI-H460 = assay: Cytotoxicity against human NCI-H460 cells after 48 hrs by SRB assay; assay type: functional; conditions: NCI-H460, 48 h
NCI-H522 = assay: Cytotoxicity against human NCI-H522 cells after 48 hrs by SRB assay; assay type: functional; conditions: NCI-H522, 48 h
COLO 205 = assay: Cytotoxicity against human COLO205 cells after 48 hrs by SRB assay; assay type: functional; conditions: COLO 205, 48 h
HCC 2998 = assay: Cytotoxicity against human HCC2998 cells after 48 hrs by SRB assay; assay type: functional; conditions: HCC 2998, 48 h
[1] = Cytotoxicity against human HCT 116 cells after 48 hrs by SRB assay; assay type: functional; conditions: HCT-116, 48 h
HT-29 = assay: Cytotoxicity against human HT-29 cells after 48 hrs by SRB assay; assay type: functional; conditions: HT-29, 48 h
KM12 = assay: Cytotoxicity against human KM12 cells after 48 hrs by SRB assay; assay type: functional; conditions: KM12, 48 h
SW-620 = assay: Cytotoxicity against human SW620 cells after 48 hrs by SRB assay; assay type: functional; conditions: SW-620, 48 h
SF-268 = assay: Cytotoxicity against human SF-268 cells after 48 hrs by SRB assay; assay type: functional; conditions: SF-268, 48 h
SNB-19 = assay: Cytotoxicity against human SNB-19 cells after 48 hrs by SRB assay; assay type: functional; conditions: SNB-19, 48 h
U-251 = assay: Cytotoxicity against human U251 cells after 48 hrs by SRB assay; assay type: functional; conditions: U-251, 48 h
In short: (§1)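 Tested in the NCI panel of 60 human tumour cell lines covering lung, colon, melanoma, renal, ovarian, breast and leukaemia. At least five concentrations were run in 10-fold dilutions starting from 10^-4 M. Exposure was continuous for 48 h. Growth or viability was estimated by sulforhodamine B protein staining, and GI50 values were reported.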

LOX IMVI = assay: Cytotoxicity against human LOX IMVI cells after 48 hrs by SRB assay; assay type: functional
Malme-3M = assay: Cytotoxicity against human MALME-3M cells after 48 hrs by SRB assay; assay type: functional
SK-MEL-2 = assay: Cytotoxicity against human SK-MEL-2 cells after 48 hrs by SRB assay; assay type: functional; conditions: SK-MEL-2, 48 h
[2] = Cytotoxicity against human SK MEL28 cells after 48 hrs by SRB assay; assay type: functional; conditions: SK-MEL-28, 48 h
SK-MEL-5 = assay: Cytotoxicity against human SK-MEL-5 cells after 48 hrs by SRB assay; assay type: functional; conditions: SK-MEL-5, 48 h
UACC-257 = assay: Cytotoxicity against human UACC-257 cells after 48 hrs by SRB assay; assay type: functional; conditions: UACC-257, 48 h; in short: as §1
UACC-62 = assay: Cytotoxicity against human UACC-62 cells after 48 hrs by SRB assay; assay type: functional; conditions: UACC-62, 48 h; in short: as §1
IGROV-1 = assay: Cytotoxicity against human IGROV1 cells after 48 hrs by SRB assay; assay type: functional; conditions: IGROV-1, 48 h
OVCAR-3 = assay: Cytotoxicity against human OVCAR-3 cells after 48 hrs by SRB assay; assay type: functional; conditions: OVCAR-3, 48 h
OVCAR-5 = assay: Cytotoxicity against human OVCAR5 cells after 48 hrs by SRB assay; assay type: functional; conditions: OVCAR-5, 48 h
OVCAR-8 = assay: Cytotoxicity against human OVCAR8 cells after 48 hrs by SRB assay; assay type: functional; conditions: OVCAR-8, 48 h
786-0 = assay: Cytotoxicity against human 786-0 cells after 48 hrs by SRB assay; assay type: functional; conditions: 786-0, 48 h
NCI-H23 = assay: Cytotoxicity against human NCI-H23 cells after 48 hrs by SRB assay; assay type: functional; conditions: NCI-H23, 48 h
CAKI-1 = assay: Cytotoxicity against human Caki-1 cells after 48 hrs by SRB assay; assay type: functional; conditions: CAKI-1, 48 h
RXF 393 = assay: Cytotoxicity against human […] cells after 48 hrs by SRB assay; assay type: functional; conditions: RXF 393, 48 h
SN12C = assay: Cytotoxicity against human SN12C cells after 48 hrs by SRB assay; assay type: functional
TK-10 = assay: Cytotoxicity against human TK-10 cells after 48 hrs by SRB assay; assay type: functional; conditions: TK-10, 48 h; in short: as §1
UO-31 = assay: Cytotoxicity against human UO-31 cells after 48 hrs by SRB assay; assay type: functional; conditions: UO-31, 48 h; in short: as §1
PC-3 = assay: Cytotoxicity against human PC-3 cells after 48 hrs by SRB assay; assay type: functional; conditions: PC-3, 48 h
MCF7 = assay: Cytotoxicity against human MCF7 cells after 48 hrs by SRB assay; assay type: functional; conditions: MCF7, 48 h
NCI/ADR-RES = assay: Cytotoxicity against human NCI/ADR-RES cells after 48 hrs by SRB assay; assay type: functional
MDA-MB-231 = assay: Cytotoxicity against human MDA-MB-231 cells after 48 hrs by SRB assay; assay type: functional; conditions: MDA-MB-231, 48 h
[3] = Cytotoxicity against human Hs 578T cells after 48 hrs by SRB assay; assay type: functional
MDA-MB-435 = assay: Cytotoxicity against human MDA-MB-435 cells after 48 hrs by SRB assay; assay type: functional; conditions: MDA-MB-435, 48 h
BT-549 = assay: Cytotoxicity against human BT-549 cells after 48 hrs by SRB assay; assay type: functional; conditions: BT-549, 48 h
T47D = assay: Cytotoxicity against human T47D cells after 48 hrs by SRB assay; assay type: functional; in short: as §1
HCT-15 = assay: Cytotoxicity against human HCT-15 cells after 48 hrs by SRB assay; assay type: functional; conditions: HCT-15, 48 h
Raji [4] = assay: Inhibition of TPA-induced EBV-early antigen activation in human Raji cells at 1000 molar ratio relative to TPA; assay type: cell-based; set-up: scale not given: the % may be the effect or the level left; conditions: human gammaherpesvirus 4
Raji [5] = assay: Inhibition of TPA-induced EBV-early antigen activation in human Raji cells at 500 molar ratio relative to TPA; assay type: cell-based; set-up: scale not given: the % may be the effect or the level left; conditions: human gammaherpesvirus 4
Raji [6] = assay: Inhibition of TPA-induced EBV-early antigen activation in human Raji cells at 100 molar ratio relative to TPA; assay type: cell-based; set-up: scale not given: the % may be the effect or the level left; conditions: human gammaherpesvirus 4
Raji [7] = assay: Inhibition of TPA-induced EBV-early antigen activation in human Raji cells at 10 molar ratio relative to TPA; assay type: cell-based; set-up: scale not given: the % may be the effect or the level left; conditions: human gammaherpesvirus 4
[8] = Inhibition of TPA-induced EBV-early antigen activation in human Raji cells relative to TPA; assay type: cell-based, human gammaherpesvirus 4
[9] = Cytotoxicity against human Raji cells assessed as cell viability at 1000 molar ratio; assay type: cell-based; conditions: read-out: Activity
In short: (§2)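 Raji cells were treated with 32 pmol TPA to induce EBV early antigen activation. The test agent was added at 10, 100, 500 or 1000 mol ratio relative to TPA, and Raji cell viability was measured alongside EA activation.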

[10] = Cytotoxicity against human Raji cells assessed as cell viability at 500 molar ratio; assay type: cell-based; conditions: read-out: Activity; in short: as §2
[11] = Cytotoxicity against human Raji cells assessed as cell viability at 100 molar ratio; assay type: cell-based; conditions: read-out: Activity; in short: as §2
[12] = Cytotoxicity against human Raji cells assessed as cell viability at 10 molar ratio; assay type: cell-based; conditions: read-out: Activity; in short: as §2
HL-60 = assay: Cytotoxicity against human HL-60 cells after 48 hrs by SRB assay; assay type: functional; conditions: HL-60, 48 h
CCRF-CEM = assay: Cytotoxicity against human CCRF-CEM cells after 48 hrs by SRB assay; assay type: functional
K562 = assay: Cytotoxicity against human K-562 cells after 48 hrs by SRB assay; assay type: functional; conditions: K562, 48 h
MOLT-4 = assay: Cytotoxicity against human MOLT-4 cells after 48 hrs by SRB assay; assay type: functional; conditions: MOLT-4, 48 h
A549 = assay: Cytotoxicity against human A549 cells after 48 hrs by SRB assay; assay type: functional; conditions: A549, 48 h
EKVX = assay: Cytotoxicity against human EKVX cells after 48 hrs by SRB assay; assay type: functional
HOP-62 = assay: Cytotoxicity against human HOP-62 cells after 48 hrs by SRB assay; assay type: functional; conditions: HOP-62, 48 h
NCI-H226 = assay: Cytotoxicity against human NCI-H226 cells after 48 hrs by SRB assay; assay type: functional; conditions: NCI-H226, 48 h
ACHN = assay: Cytotoxicity against human ACHN cells after 48 hrs by SRB assay; assay type: functional

COC(=O)[C@H]1O[C@@H](O[C@H]2CC[C@]3(C)[C@H]4CC=C5[C@@H]6CC(C)(C)CC[C@]6(C(=O)O)CC[C@@]5(C)[C@]4(C)CC[C@H]3C2(C)C)[C@H](O)[C@@H](O[C@@H]2O[C@H](CO)[C@H](O)[C@H](O)[C@H]2O)[C@@H]1O
GI50 (NCI-H322M): 7.59 µM | GI50 (NCI-H460): 11.5 µM | GI50 (NCI-H522): 10.5 µM | GI50 (COLO 205): 8.64 µM | GI50 (HCC 2998): 7.14 µM | GI50 [1]: 6.39 µM | GI50 (HT-29): 12.4 µM | GI50 (KM12): 8.83 µM | GI50 (SW-620): 7.28 µM | GI50 (SF-268): 7.56 µM | GI50 (SNB-19): 6.82 µM | GI50 (U-251): 6.08 µM | GI50 (LOX IMVI): 6.27 µM | GI50 (Malme-3M): 6.22 µM | GI50 (SK-MEL-2): 11.9 µM | GI50 [2]: 10.2 µM | GI50 (SK-MEL-5): 6.14 µM | GI50 (UACC-257): 6.89 µM | GI50 (UACC-62): 6.23 µM | GI50 (IGROV-1): 20.1 µM | GI50 (OVCAR-3): 13.9 µM | GI50 (OVCAR-5): 7.31 µM | GI50 (OVCAR-8): 9.96 µM | GI50 (786-0): 6.36 µM | GI50 (NCI-H23): 6.46 µM | GI50 (CAKI-1): 12.2 µM | GI50 (RXF 393): 11.3 µM | GI50 (SN12C): 6.34 µM | GI50 (TK-10): 7.22 µM | GI50 (UO-31): 33.3 µM | GI50 (PC-3): 6.43 µM | GI50 (MCF7): 9.93 µM | GI50 (NCI/ADR-RES): 7.24 µM | GI50 (MDA-MB-231): 7.28 µM | GI50 [3]: 8.77 µM | GI50 (MDA-MB-435): 13.3 µM | GI50 (BT-549): 6.93 µM | GI50 (T47D): 8.16 µM | GI50 (HCT-15): 6.57 µM | Activity (Raji [4]): 10% | Activity (Raji [5]): 47.2% | Activity (Raji [6]): 71.2% | Activity (Raji [7]): 100% | IC50 [8]: 479 molar ratio | viability at 1000 molar ratio [9]: 70% | viability at 500 molar ratio [10]: > 80% | viability at 100 molar ratio [11]: > 80% | viability at 10 molar ratio [12]: > 80% | GI50 (HL-60): 6.92 µM | GI50 (CCRF-CEM): 5.79 µM | GI50 (K562): 8.17 µM | GI50 (MOLT-4): 2.17 µM | GI50 (A549): 7.22 µM | GI50 (EKVX): 6.59 µM | GI50 (HOP-62): 6.21 µM | GI50 (NCI-H226): 6.18 µM | GI50 (ACHN): 5.99 µM
